In ChEMBL document CHEMBL1821649, “Synthesis, characterization of some benzazoles bearing pyridine moiety: search for novel anticancer agents” (2011):

System: UO-31
Experiment: Antitumor activity against human UO31 cells at 10^-5 M after 48 hrs by SRB assay
Type: functional
Settings: UO-31, 48 h, read-out: GI
Outline: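 Single-dose screen following the National Cancer Institute Drug Evaluation Branch protocol, run on the NCI panel of 60 human tumour cell lines covering nine cancer types. Percent growth of treated cells was recorded and reported as percentage growth inhibition (GI%). Compounds meeting preset inhibition thresholds advanced to a five-dose, 10-fold dilution series.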

Cc1cc2nc(-c3c(N)ncc(C#N)c3-c3ccc(O)cc3)[nH]c2cc1C
inhibition of growth at 10 µM: 33.4%
